Assay results collected from several papers.
Read-out: cell growth or viability

`COc1ccc(F)cc1C(=O)NCc1ccc(-c2nn([C@@H](C)C(F)(F)F)c(N)c2C(N)=O)cc1` has an IC50 of 0.0064 µM (TMD8; ATP luminescence; 72 h).
For `CCSC(=O)c1ncn2c(=O)n(C)nnc12`, the IC50 was 327 µM (T98G; resazurin; 7 days).
For `C=CC(=O)Nc1cc(Nc2nc(N3CCOCC3)c3sccc3n2)c(OC)cc1N(C)CCN(C)C`, the IC50 was 37.5 µM (NCI-H1975; MTT).
`Cn1nnc2c(-c3ccccc3)ncn2c1=O` gave an IC50 of 14 µM (T98G; resazurin; 7 days).
`Cc1c(NC(=O)c2ccc(C(C)(C)C)cc2)cccc1-c1cn(C)c(=O)c(Nc2ccc(C(=O)N3CCOCC3)cc2)n1` has an IC50 of > 10 µM (CNE2Z).
The IC50 of `Cc1cc(C)c2cc(CNCCCNc3nc4ccccc4[nH]3)[nH]c2c1` is reported as > 10 µM (HEK293).
With `Cn1nnc2c(C(=O)N3CCCC3)ncn2c1=O` the IC50 was 186 µM (T98G; resazurin; 7 days).
`CC[C@@H](C)[C@H](N)C(=O)N1Cc2ccccc2C1` has an IC50 of 0.124 µM (SET-2; ATP luminescence; 48 h).
The IC50 of `C=C(Cl)C(=O)Nc1cc(Nc2nc(N3CCSCC3)c3sccc3n2)c(OC)cc1N(C)CCN(C)C` is reported as 0.165 µM (NCI-H1975; MTT).
`CCCCCCCc1[nH]c2ccccc2c(=O)c1C` gave an IC50 of > 10 µM (HEK293).
For `C=CC(=O)Nc1cc(Nc2nc(N3CCc4sccc4C3)c3cccnc3n2)c(OC)cc1N1CCN(CCO)CC1`, the IC50 was 0.906 µM (NCI-H1975; MTT).
`COC(=O)c1cc2ccc(O)cc2oc1=O` has an IC50 of > 20 µM (HEK293; MTT; 36 h).
For `C=CC(=O)Nc1cccc(Nc2nc(Nc3ccc(OCCOC)cc3)ncc2F)c1`, the IC50 was 1.27 µM (NCI-H1975).
For `C=CC(=O)Nc1cc(Nc2nc(N3CCc4sccc4C3)c3cccnc3n2)c(OC)cc1N1CCC(N(C)C)CC1`, the IC50 was 0.15 µM (NCI-H1975; MTT).
`O=C1NC(=NCc2cccs2)S/C1=C\c1ccc2ncccc2c1` gave an IC50 of > 10 µM (SK-MEL-28).
With `C=CC(=O)N1CCC[C@@H](n2nc(-c3ccc(Oc4ccccc4)cc3)c3c(N)ncnc32)C1` the IC50 was 0.01 µM (TMD8; CCK-8; 72 h).
The IC50 of `Cc1[nH]c(C)c(-c2ccc(-c3ccccc3C(F)(F)F)nc2)c(=O)c1Br` is reported as > 10 µM (HEK293).
With `COc1ccc2oc(=O)cc(CSC(C)=O)c2c1` the IC50 was > 20 µM (HEK293; MTT; 36 h).
For `Cc1[nH]cc(Br)c(=O)c1-c1ccc(Oc2ccc(OC(F)(F)F)cc2)cc1`, the IC50 was > 10 µM (HEK293).
`O=c1cc(CCl)c2ccc(O)cc2o1` has an IC50 of 15.8 µM (HEK293; MTT; 36 h).
`C=C(Cl)C(=O)Nc1cc(Nc2nc(N3CCc4sccc4C3)c3sccc3n2)c(OC)cc1N(C)CCN(C)C` has an IC50 of 0.087 µM (NCI-H1975; MTT).
`CC(C)[C@H](N)C(=O)N1CCC[C@H]1B(O)O` gave an IC50 of 0.006 µM (SET-2; ATP luminescence; 48 h).
For `Cn1nnc2c(Cl)ncn2c1=O`, the IC50 was 60 µM (T98G; resazurin; 7 days).
With `CC(=O)O[C@H](C)C(=O)CCCCCCC(=O)Nc1ccccc1` the IC50 was 36.3 µM (HEK293; XTT).
For `CCOC(=O)c1c(-c2ccccc2)nc2c(sc3ccccc32)c1O`, the IC50 was > 10 µM (HEK293).
`C=C(Cl)C(=O)Nc1cc(Nc2nc(N3CCOCC3)c3sccc3n2)c(OC)cc1N(C)CCN(C)C` gave an IC50 of 0.12 µM (NCI-H1975; MTT).
`COc1cc(Nc2nccc(-c3cnn4nc(OC)ccc34)n2)cc(C(F)(F)F)c1` has an IC50 of 0.58 µM (MKN-1; ATP luminescence).
`Cc1[nH]c(C)c(-c2ccc(CCc3ccc(F)cc3F)cc2)c(=O)c1Br` gave an IC50 of > 10 µM (HEK293).
The IC50 of `CNC(=O)c1ncn2c(NCc3c(F)ccc4c3CCO4)ncc(-c3ccccc3)c12` is reported as 0.052 µM (KARPAS-422; 7 days).
For `C=CCC[C@@H]1NC(=O)[C@H]2CCCN2C(=O)[C@H](Cc2ccccc2)NC(=O)C(C)(C)NC1=O`, the IC50 was > 100 µM (HEK293; XTT).
With `c1cc(CN2CCN(c3ccncc3)CC2)cc(-c2ccc(-c3nc4ccccc4[nH]3)cc2)c1` the IC50 was > 10 µM (HEK293).
`O=c1ccc2ccc(O)c(CO)c2o1` has an IC50 of > 20 µM (HEK293; MTT; 36 h).
With `CCC(=O)Nc1cc(Nc2nc(N3CCc4sccc4C3)c3cccnc3n2)c(OC)cc1N1CCN(CCO)CC1` the IC50 was 0.471 µM (NCI-H1975; MTT).
With `Cc1c(O)ccc2ccc(=O)oc12` the IC50 was > 20 µM (HEK293; MTT; 36 h).
The IC50 of `COc1cccc(Oc2ccccc2NC(=O)CNC(=O)c2c(C)cc(C)cc2C)c1` is reported as 5.5 µM (A673).
With `CCC(=O)Nc1cc(Nc2nc(N3CCc4sccc4C3)c3cccnc3n2)c(OC)cc1N1CCC(N(C)C)CC1` the IC50 was 0.81 µM (NCI-H1975; MTT).
`Cc1[nH]c(C)c(-c2ccc(OCc3ccc(F)cc3)cc2)c(=O)c1Cl` has an IC50 of > 10 µM (HEK293).
